Assay [1] has as its target T1, Delta-type opioid receptor (Homo sapiens, UniProt P41143). Briefly: Agonistic efficacy at human delta opioid receptor by [35S]GTP-gammaS binding assay. In kind it is functional. In a few lines: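 Cells expressing human DOR (delta) or rat MOR (mu) incubated with increasing test-compound concentrations and 0.1 nM [35S]GTP-gamma-S in assay buffer, duplicates, 90 min at 30 °C. Stopped by vacuum filtration through GF/B filters pretreated with assay buffer, then four washes with ice-cold 15 mM Tris/120 mM NaCl pH 7.4. Bound radioactivity counted by liquid scintillation after overnight extraction; Emax read as agonist-stimulated binding.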

For assay [2], the target named is Mu-type opioid receptor (Rattus norvegicus, UniProt P33535). Briefly: Agonistic efficacy at rat mu opioid receptor by [35S]GTPgammaS binding assay. Background: Binding of GTPγS marks nucleotide exchange on a G protein.
Assay [3] deals with T1, Delta-type opioid receptor. In words: Displacement of [3H]DPDPE from delta opioid receptor. In a few lines:
(§1)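 Competition binding on membranes from transfected cells stably expressing the mu or delta opioid receptor. Radioligands were [3H]DAMGO for mu and [3H]DPDPE for delta.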

The target of assay [4] is Mu-type opioid receptor (Cavia porcellus, UniProt P97266). Briefly: Activity at mu opioid receptor in longitudinal muscle myenteric plexus from guinea pig ileum. In kind it is functional, tissue-based. In a few lines: (§2)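 Isolated tissue bioassays, mouse vas deferens for delta and guinea pig ileum LMMP for mu. Data fitted to the Hill equation by computerized non-linear least squares, giving IC50, relative potency and their standard errors. IC50 is the mean of at least four experiments.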

Assay [5] concerns the target Delta-type opioid receptor (Mus musculus, UniProt P32300). Briefly: Activity at delta opioid receptor in mouse vas deferens. The assay is classed as functional, tissue-based. In a few lines: as §2
For assay [6], the target named is Mu-type opioid receptor (Homo sapiens, UniProt P35372). Briefly: Displacement of [3H]DAMGO from mu opioid receptor. The method in brief: as §1
(In general: Loss of bound radioactivity is the signal in a displacement assay; it reports binding, not function.)

pIC50: −log10 of the molar value. Starred links: 1 amine or outer side, 2 acyl side, 3 side chain; linkers in the order of their positions; H or OH if unused. Positions of bridges follow the written chain, without caps; N, C: chain ends. Non-standard residues stand in square brackets, D forms with d. Residues, ends and D or L forms follow the SMILES beside them. Chains are numbered I, II in the order given. NHNH = N(N[*:2])[*:1]

Mu-type opioid receptor (Rattus norvegicus, UniProt P33535), sequence (P33535 whole entry): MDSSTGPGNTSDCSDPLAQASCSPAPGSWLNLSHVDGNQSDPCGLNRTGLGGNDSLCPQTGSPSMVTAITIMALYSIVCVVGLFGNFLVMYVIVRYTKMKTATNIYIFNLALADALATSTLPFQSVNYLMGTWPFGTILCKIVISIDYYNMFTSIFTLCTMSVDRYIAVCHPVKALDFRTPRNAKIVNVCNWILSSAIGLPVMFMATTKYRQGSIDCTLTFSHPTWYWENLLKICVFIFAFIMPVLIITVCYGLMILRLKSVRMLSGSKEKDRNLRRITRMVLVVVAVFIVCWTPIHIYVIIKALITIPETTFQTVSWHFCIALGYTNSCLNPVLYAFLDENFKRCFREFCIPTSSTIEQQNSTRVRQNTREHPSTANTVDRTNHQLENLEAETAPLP
T1 sequence (P41143 whole entry): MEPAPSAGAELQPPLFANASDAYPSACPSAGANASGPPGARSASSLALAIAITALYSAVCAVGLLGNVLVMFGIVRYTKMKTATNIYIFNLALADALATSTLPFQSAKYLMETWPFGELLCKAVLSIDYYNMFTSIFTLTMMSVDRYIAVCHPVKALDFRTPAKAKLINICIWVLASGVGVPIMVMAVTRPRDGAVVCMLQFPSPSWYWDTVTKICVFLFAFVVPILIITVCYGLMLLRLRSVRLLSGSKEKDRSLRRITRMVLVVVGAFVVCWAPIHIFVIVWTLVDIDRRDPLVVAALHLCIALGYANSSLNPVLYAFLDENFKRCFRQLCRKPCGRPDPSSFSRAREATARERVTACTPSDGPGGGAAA
Mu-type opioid receptor (Homo sapiens, UniProt P35372), sequence (P35372 whole entry): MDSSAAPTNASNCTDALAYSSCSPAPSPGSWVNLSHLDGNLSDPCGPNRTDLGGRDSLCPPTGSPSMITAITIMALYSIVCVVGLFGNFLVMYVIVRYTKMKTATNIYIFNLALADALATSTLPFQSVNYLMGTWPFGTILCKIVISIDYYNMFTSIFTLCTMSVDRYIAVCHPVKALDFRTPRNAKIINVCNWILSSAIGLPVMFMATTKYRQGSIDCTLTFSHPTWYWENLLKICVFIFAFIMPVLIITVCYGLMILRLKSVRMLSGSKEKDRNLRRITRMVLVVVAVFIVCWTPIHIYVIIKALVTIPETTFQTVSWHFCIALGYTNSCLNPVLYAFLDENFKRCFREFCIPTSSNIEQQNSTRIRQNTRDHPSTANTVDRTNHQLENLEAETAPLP
Mu-type opioid receptor (Cavia porcellus, UniProt P97266), sequence (P97266 whole entry): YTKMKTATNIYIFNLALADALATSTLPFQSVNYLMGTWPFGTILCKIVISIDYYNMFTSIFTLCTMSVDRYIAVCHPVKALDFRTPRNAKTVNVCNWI
Delta-type opioid receptor (Mus musculus, UniProt P32300), sequence (P32300 whole entry): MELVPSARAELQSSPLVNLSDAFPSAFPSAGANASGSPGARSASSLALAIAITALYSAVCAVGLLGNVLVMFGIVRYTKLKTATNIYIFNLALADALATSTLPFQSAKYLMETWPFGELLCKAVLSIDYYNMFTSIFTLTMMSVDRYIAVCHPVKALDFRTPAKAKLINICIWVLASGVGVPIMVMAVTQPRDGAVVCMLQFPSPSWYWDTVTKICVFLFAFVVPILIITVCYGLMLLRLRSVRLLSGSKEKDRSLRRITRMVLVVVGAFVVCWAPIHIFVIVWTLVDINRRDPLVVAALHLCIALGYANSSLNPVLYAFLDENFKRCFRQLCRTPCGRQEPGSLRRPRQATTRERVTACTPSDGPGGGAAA

For orientation: Emax means the maximal effect, on the per cent scale that the assay sets. The pIC50 is the negative decadic logarithm of the IC50, by convention in mol/L. For `N[C@@H](Cc1ccc(O)cc1)C(=O)N[C@H]1CSSC[C@H](NC(=O)[C@@H](N)Cc2ccc(O)cc2)C(=O)NCC(=O)N[C@@H](Cc2ccccc2)C(=O)NNC(=O)[C@H](Cc2ccccc2)NC(=O)CNC1=O` (I: H-YCGF / II: H-YCGF; disulfide I:2-II:2; linker I:C-II:C via NHNH), the maximal response (Emax) in assay [1] was 58%. For the same molecule, the negative-log IC50 (pIC50) is 6.59 in assay [1]; 6.92 in assay [2]; 7.28 in assay [3]; 6.38 in assay [4]; 6.24 in assay [5]; 6.89 in assay [6].
`N[C@@H](Cc1ccc(O)cc1)C(=O)N[C@@H]1CSSC[C@@H](NC(=O)[C@@H](N)Cc2ccc(O)cc2)C(=O)NCC(=O)N[C@@H](Cc2ccccc2)C(=O)NNC(=O)[C@H](Cc2ccccc2)NC(=O)CNC1=O` (I: H-Y[dC]GF / II: H-Y[dC]GF; disulfide I:2-II:2; linker I:C-II:C via NHNH) returned an Emax in assay [1] of 100%. For the same molecule, the negative logarithm of the IC50 (pIC50) in assay [1] was 9.06; in assay [2], 9.70; in assay [3], 9.06; in assay [4] it was 7.60; in assay [5], 8.00; in assay [6], 9.22.
For the molecule `C[C@@H](NC(=O)[C@@H](N)Cc1ccc(O)cc1)C(=O)NCC(=O)N[C@@H](Cc1ccccc1)C(=O)NNC(=O)[C@H](Cc1ccccc1)NC(=O)CNC(=O)[C@@H](C)NC(=O)[C@@H](N)Cc1ccc(O)cc1` [BIPHALIN], the maximal response (Emax) in assay [1] was 27%. This molecule also gave a negative-log IC50 (pIC50) in assay [2] of 8.22.

Source of the values: ChEMBL document CHEMBL1147769 (Bioorg Med Chem Lett, 2006).
